Source: ChEMBL document CHEMBL1125930, “3-O-alkylascorbic acids as free-radical quenchers: synthesis and inhibitory effect on lipid peroxidation” (J Med Chem, 1991)

Key:
[1] = Partition ratio obtained from HPLC analysis.; format: ADME
Rattus norvegicus [2] = species: Rattus norvegicus; assay: The compound was tested for the inhibition of lipid peroxidation in rat liver microsomes induced by [Fe3+] at a concentration of 10E-5 M.; format: functional
In short: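 Fasted Wistar rat liver microsomes, 2.0 mg protein in 1 mL of 83.5 mM KCl/37.2 mM Tris-HCl pH 7.4. Peroxidation started with 1 mM ADP, 10 μM FeCl3 and 0.02 mM NADPH. Compound added in 0.01 mL DMF. 37 °C for 20 min, stopped on ice. Malondialdehyde measured as TBA-reactive material: 95 °C for 20 min, butanol/pyridine extract, A532. Compared with vehicle control.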

Rattus norvegicus [3] = species: Rattus norvegicus; assay: The compound was tested for the inhibition of lipid peroxidation in rat liver microsomes induced by [Fe2+] at a concentration of 10E-5 M.; format: functional
In short: (§1)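 Liver microsomes from 24 h-fasted Wistar rats (8000g then 105000g pellet, in 0.15 M KCl, protein by Lowry). 1 mL mix: 83.5 mM KCl, 37.2 mM Tris-HCl pH 7.4, 10 μM FeSO4, 2 mg microsomal protein, compound in 0.01 mL DMF. 37 °C for 20 min. TBA-reactive material read at 532 nm after n-BuOH/pyridine extraction. Reported against vehicle control.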

Rattus norvegicus [4] = species: Rattus norvegicus; assay: The compound was tested for the stimulation of lipid peroxidation in rat liver microsomes induced by [Fe2+] at a concentration of 10E-5 M.; format: functional; in short: as §1

| SMILES | k' [1] | inhibition (Rattus norvegicus [2]) [%] | inhibition (Rattus norvegicus [3]) [%] | Stimulation (Rattus norvegicus [4]) [%] |
| --- | --- | --- | --- | --- |
| CCCCCCCCCCOC1=C(O)C(=O)OC1C(O)CO (centres undefined) | 1.27 | 91 | 44 | – |
| CCCCCCC(=O)COC1=C(O)C(=O)OC1C(O)CO (centres undefined) | 0.24 | 27 | 20 | – |
| CC(=O)COC1=C(O)C(C2COC(C)(C)O2)OC1=O (centres undefined) | < 0.1 | 2 | – | – |
| CCCCCCCCCCCCOC1=C(O)OC(C(O)CO)C1=O (centres undefined) | 0.63 | 83 | – | – |
| CCCCCCCCCCCCCCCCOC1=C(O)C(=O)OC1C(O)CO (centres undefined) | 9.09 | 74 | 21 | – |
| CCCCCCCCCCCCOC1=C(O)C(=O)OC1C(O)CO (centres undefined) | 2.49 | 88 | 34 | – |
| CCCCCCCCCCCCCCOC1=C(O)C(=O)OC1C(O)CO (centres undefined) | 4.78 | 81 | 30 | – |
| CCCCCCCCCCCCCCC(=O)COC1=C(O)C(=O)OC1C(O)CO (centres undefined) | 4.33 | 65 | 33 | – |
| CCCCCCCCC(=O)COC1=C(O)C(=O)OC1C(O)CO (centres undefined) | 0.55 | 64 | 33 | – |
| O=C1O[C@H]([C@@H](O)CO)C(O)=C1O [ASCORBIC ACID] | < 0.1 | – | – | 72 |
| CCCCCCCCCCOC(=O)COC1=C(O)C(=O)OC1C(O)CO (centres undefined) | – | – | 31 | – |
| CCCCCCCCCCCCCCCCCCOC1=C(O)C(=O)OC1C(O)CO (centres undefined) | 17.34 | 45 | 7 | – |
| CCCCOC(=O)COC1=C(O)OC(C(O)CO)C1=O (centres undefined) | – | 10 | – | – |
| O=C1OC(C(O)CO)C(OCc2cccnc2)=C1O (centres undefined) | < 0.1 | 2 | – | – |
| CCCCCCCCCCCCCCCCC(=O)COC1=C(O)C(=O)OC1C(O)CO (centres undefined) | 8.26 | 43 | 28 | – |
| CCCCCCCCCCC(=O)COC1=C(O)C(=O)OC1C(O)CO (centres undefined) | 1.14 | 88 | 44 | – |
| CCCCCCCCCCOC1=C(OCCCCCCCCCC)C(C(O)CO)OC1=O (centres undefined) | – | 2 | – | – |
| CCCCCCCCCCCCC(=O)COC1=C(O)C(=O)OC1C(O)CO (centres undefined) | 2.25 | 81 | 30 | – |
| CCCCCCCCOC1=C(O)OC(C(O)CO)C1=O (centres undefined) | < 0.2 | 20 | – | – |
| CCCCCCCCCCCCCCCCCCOC1=C(O)[C@@H](C(O)CO)OC1=O (some centres undefined) | 1.13 | 88 | 29 | – |
| CCCCCCCCCCCCCCCCC(=O)COC1=C(O)OC(C(O)CO)C1=O (centres undefined) | 0.45 | 55 | – | – |
| CCCCCCCCOC1=C(O)C(=O)OC1C(O)CO (centres undefined) | 0.62 | 40 | 9 | – |
